Assay results from ChEMBL document CHEMBL3792296, “Synthesis and antiproliferative activity of 9-benzylamino-6-chloro-2-methoxy-acridine derivatives as potent DNA-binding ligands and topoisomerase II inhibitors” (Eur J Med Chem, 2016).
pIC50: −log10 of the molar value. Active and inactive are the calls of the source. No cut-off for these calls is given here.

What was measured:
A549 [1] = test: Antiproliferative activity against human A549 cells after 48 hrs by MTT assay; assay type: functional, cell-based; conditions: A549, 48 h
In short: (§1)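 MTT assay: cells seeded at 4-8 × 10³ per well, incubated overnight at 37 °C in 5% CO₂, then given fresh medium with graded compound concentrations or equal DMSO for 48 h. MTT (5 mg/mL solution) added for a further 4 h, formazan dissolved in DMSO, absorbance read at 490 nm. Six cancer cell lines tested.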

HeLa = test: Antiproliferative activity against human HeLa cells after 48 hrs by MTT assay; assay type: functional, cell-based; in short: as §1
CCRF-CEM = test: Antiproliferative activity against human CCRF-CEM cells after 48 hrs by MTT assay; assay type: functional, cell-based; in short: as §1
[2] = biological target: T1, DNA topoisomerase 1 (Homo sapiens) (UniProt P11387); test: Inhibition of human topoisomerase 1 assessed as reduction in enzyme-mediated relaxation of supercoiled pBR322 DNA at 50 to 100 uM after 10 to 15 mins by agarose gel electrophoresis
T1 sequence (whole entry): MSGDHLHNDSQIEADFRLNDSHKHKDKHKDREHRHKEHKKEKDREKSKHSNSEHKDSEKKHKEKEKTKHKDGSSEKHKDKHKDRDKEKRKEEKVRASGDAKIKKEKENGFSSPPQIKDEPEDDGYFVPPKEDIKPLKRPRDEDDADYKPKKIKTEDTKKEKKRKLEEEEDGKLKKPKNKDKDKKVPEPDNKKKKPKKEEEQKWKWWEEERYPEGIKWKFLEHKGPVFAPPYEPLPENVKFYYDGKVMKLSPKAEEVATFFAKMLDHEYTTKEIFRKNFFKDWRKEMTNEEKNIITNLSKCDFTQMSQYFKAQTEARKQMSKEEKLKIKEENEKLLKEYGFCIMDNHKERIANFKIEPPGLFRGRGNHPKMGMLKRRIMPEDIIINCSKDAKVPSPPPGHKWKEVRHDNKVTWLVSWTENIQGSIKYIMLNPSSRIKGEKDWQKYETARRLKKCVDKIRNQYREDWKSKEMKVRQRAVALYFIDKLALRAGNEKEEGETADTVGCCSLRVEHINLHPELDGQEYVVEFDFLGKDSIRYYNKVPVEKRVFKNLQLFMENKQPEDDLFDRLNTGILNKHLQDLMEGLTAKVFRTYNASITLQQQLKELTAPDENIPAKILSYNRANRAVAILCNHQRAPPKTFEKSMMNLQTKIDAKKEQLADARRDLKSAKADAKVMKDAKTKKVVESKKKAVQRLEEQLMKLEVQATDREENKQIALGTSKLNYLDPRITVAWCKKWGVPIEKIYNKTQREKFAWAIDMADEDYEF
In short: (§2)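 Relaxation of 500 ng supercoiled pBR322 by 1 unit human Topo I or Topo IIα, with or without compound, in 20 µL reaction buffer at 37 °C for 10-15 min. Reactions stopped with loading buffer, run on 0.8% agarose in TAE at 80 V for 30 min. Gels stained with ethidium bromide 2.5 µg/mL and viewed under UV.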

[3] = biological target: DNA topoisomerase 2-alpha (Homo sapiens) (UniProt P11388); test: Inhibition of human recombinant topoisomerase 2-alpha expressed in Escherichia coli assessed as reduction in enzyme-mediated relaxation of supercoiled pBR322 DNA at 10 to 50 uM after 10 to 15 mins by agarose gel electrophoresis; in short: as §2
DNA topoisomerase 2-alpha (Homo sapiens), sequence (P11388 whole entry): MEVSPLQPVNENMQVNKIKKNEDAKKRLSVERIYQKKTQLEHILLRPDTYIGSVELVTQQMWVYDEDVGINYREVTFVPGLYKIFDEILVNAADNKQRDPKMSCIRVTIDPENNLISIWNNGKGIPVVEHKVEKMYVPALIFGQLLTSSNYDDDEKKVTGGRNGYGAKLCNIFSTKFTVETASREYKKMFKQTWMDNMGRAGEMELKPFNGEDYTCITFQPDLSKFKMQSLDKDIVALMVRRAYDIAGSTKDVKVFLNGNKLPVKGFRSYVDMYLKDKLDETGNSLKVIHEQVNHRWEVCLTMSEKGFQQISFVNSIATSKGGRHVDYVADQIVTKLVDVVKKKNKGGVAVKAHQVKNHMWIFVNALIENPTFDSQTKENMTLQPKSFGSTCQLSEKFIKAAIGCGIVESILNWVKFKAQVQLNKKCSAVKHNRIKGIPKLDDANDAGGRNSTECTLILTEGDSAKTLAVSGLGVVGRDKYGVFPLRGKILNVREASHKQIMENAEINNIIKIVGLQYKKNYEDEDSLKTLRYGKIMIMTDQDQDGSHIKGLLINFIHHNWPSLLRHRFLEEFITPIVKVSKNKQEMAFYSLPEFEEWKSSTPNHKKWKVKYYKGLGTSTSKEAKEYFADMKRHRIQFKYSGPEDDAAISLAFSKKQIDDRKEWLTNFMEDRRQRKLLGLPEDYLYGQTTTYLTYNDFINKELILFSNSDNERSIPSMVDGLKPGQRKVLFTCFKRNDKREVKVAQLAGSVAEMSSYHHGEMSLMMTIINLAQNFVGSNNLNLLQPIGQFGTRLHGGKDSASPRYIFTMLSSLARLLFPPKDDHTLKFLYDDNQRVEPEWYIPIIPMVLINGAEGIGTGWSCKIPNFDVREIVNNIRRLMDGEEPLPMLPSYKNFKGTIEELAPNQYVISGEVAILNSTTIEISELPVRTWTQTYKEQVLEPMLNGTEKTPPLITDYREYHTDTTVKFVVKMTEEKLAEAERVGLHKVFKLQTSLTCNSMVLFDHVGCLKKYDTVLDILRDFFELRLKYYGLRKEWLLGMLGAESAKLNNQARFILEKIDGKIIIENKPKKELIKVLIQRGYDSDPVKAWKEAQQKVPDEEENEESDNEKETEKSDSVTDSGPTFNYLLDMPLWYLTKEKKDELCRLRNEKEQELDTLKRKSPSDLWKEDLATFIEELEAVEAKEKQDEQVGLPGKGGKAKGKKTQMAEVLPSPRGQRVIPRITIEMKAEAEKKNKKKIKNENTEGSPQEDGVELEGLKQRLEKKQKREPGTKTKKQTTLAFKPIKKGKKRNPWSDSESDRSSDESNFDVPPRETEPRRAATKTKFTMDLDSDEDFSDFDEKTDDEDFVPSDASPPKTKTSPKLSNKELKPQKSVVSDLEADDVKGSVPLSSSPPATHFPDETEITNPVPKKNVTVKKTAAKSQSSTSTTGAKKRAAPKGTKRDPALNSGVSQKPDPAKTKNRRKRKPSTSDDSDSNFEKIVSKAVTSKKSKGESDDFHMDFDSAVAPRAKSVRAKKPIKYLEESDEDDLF

Calf thymus DNA [4] = test: Binding affinity to calf thymus DNA at 10 uM spectrofluorimetric analysis; assay type: nucleic-acid assay; conditions: Bos taurus
In short: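 Compound at 10 µM final in 10 mM Tris-HCl, pH 7.4, titrated with ctDNA at 0-64 µM final. Emission recorded 420-750 nm with excitation at 400 nm using a xenon arc lamp source. Quenching constant K derived by Stern-Volmer fit, F₀/F = 1 + K[Q], where [Q] is the DNA concentration.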

Calf thymus DNA [5] = test: Binding affinity to calf thymus DNA after 5 mins by UV-vis spectrophotometry; assay type: nucleic-acid assay; conditions: Bos taurus
In short: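 ctDNA at 0-44 µM is added to compound at 10 µM final in Tris-HCl buffer (pH 7.4). UV-vis absorption spectra are recorded after 5 min standing. The binding constant K_b is taken from a plot of absorption data against DNA concentration.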

A549 [6] = test: Induction of apoptosis in human A549 cells assessed as early apoptotic cells at 10 uM after 36 hrs by Annexin V-FITC/propidium iodide staining based FACS analysis (reference value: 0.29%); assay type: functional
In short: (§3)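 A549 cells seeded at 2 × 10⁵ per well, incubated overnight, then treated at 0, 5 or 10 µM. The legend gives 36 or 48 h; the methods section states 24 h. Annexin V-FITC/PI kit staining followed by flow cytometry. Early and late apoptotic cells expressed as cumulative percentage relative to control.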

A549 [7] = test: Induction of apoptosis in human A549 cells assessed as late apoptotic cells at 5 uM after 36 hrs by Annexin V-FITC/propidium iodide staining based FACS analysis (reference value: 0.29%); assay type: functional; in short: as §3
A549 [8] = test: Induction of apoptosis in human A549 cells assessed as late apoptotic cells at 10 uM after 36 hrs by Annexin V-FITC/propidium iodide staining based FACS analysis (reference value: 0.29%); assay type: functional; in short: as §3
A549 [9] = test: Induction of apoptosis in human A549 cells assessed as early apoptotic cells at 5 uM after 48 hrs by Annexin V-FITC/propidium iodide staining based FACS analysis (reference value: 0.94%); assay type: functional; in short: as §3
A549 [10] = test: Induction of apoptosis in human A549 cells assessed as late apoptotic cells at 10 uM after 48 hrs by Annexin V-FITC/propidium iodide staining based FACS analysis (reference value: 0.62%); assay type: functional; in short: as §3
A549 [11] = test: Induction of apoptosis in human A549 cells assessed as increase in expression of cleaved caspase 3 at 1 to 2.5 uM after 48 hrs by Western blot analysis; assay type: functional, cell-based
In short: (§4)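 A549 cells grown to 80% confluency, treated with graded concentrations for 48 h, then lysed in Tris-HCl/NaCl/Triton X-100 buffer with protease inhibitors. 40 µg protein resolved on 12 or 15% SDS-PAGE and blotted to PVDF. Primary antibodies used at 1:1000 for 6-8 h, HRP anti-rabbit at 1:2000 for 2 h, ECL detection, β-actin as loading control.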

A549 [12] = test: Induction of apoptosis in human A549 cells assessed as increase in expression of cleaved caspase 7 at 1 to 2.5 uM after 48 hrs by Western blot analysis; assay type: functional, cell-based; in short: as §4
A549 [13] = test: Cell cycle arrest in human A549 cells assessed as accumulation at G0/G1 phase at 0.5 uM after 36 hrs by propidium iodide staining based flow cytometry (reference value: 61.65%); assay type: functional
A549 [14] = test: Cell cycle arrest in human A549 cells assessed as accumulation at G0/G1 phase at 5 uM after 36 hrs by propidium iodide staining based flow cytometry (reference value: 61.65%); assay type: functional
A549 [15] = test: Cell cycle arrest in human A549 cells assessed as accumulation at S phase at 0.5 uM after 36 hrs by propidium iodide staining based flow cytometry (reference value: 30.73%); assay type: functional
A549 [16] = test: Cell cycle arrest in human A549 cells assessed as accumulation at G2/M phase at 1 uM after 36 hrs by propidium iodide staining based flow cytometry (reference value: 7.62%); assay type: functional
A549 [17] = test: Cell cycle arrest in human A549 cells assessed as accumulation at G2/M phase at 5 uM after 36 hrs by propidium iodide staining based flow cytometry (reference value: 7.62%); assay type: functional

COc1ccc(CNc2c3ccc(Cl)cc3nc3ccc(OC)cc23)cc1
pIC50 (A549 [1]): 6.21
pIC50 (HeLa): 5.77
pIC50 (CCRF-CEM): 5.60
inhibition [2]: Active
inhibition [3]: Active
KSV (Calf thymus DNA [4]): 1.02 ×10⁵ /M
Kb (Calf thymus DNA [5]): 1.68 ×10⁵ /M
Activity (A549 [6]): 3.24%
Activity (A549 [7]): 10.47%
Activity (A549 [8]): 88.13%
Activity (A549 [9]): 4.23%
Activity (A549 [10]): 82.46%
Activity (A549 [11]): Active
Activity (A549 [12]): Active
Activity (A549 [13]): 61.48%
Activity (A549 [14]): 62.04%
Activity (A549 [15]): 30.4%
Activity (A549 [16]): 9.62%
Activity (A549 [17]): 16.52%
